Experimental data collected from several papers.
Compare with care: the assays were run in different laboratories.
Target: Serine/threonine-protein kinase mTOR (MTOR, Homo sapiens, UniProt P42345)

CCC(=O)N[C@H]1CC[C@@H](C(=O)N(C)c2ccc(-c3nc4ccccc4o3)cc2)C1 — remaining binding (cell-free assay, competition with immobilised ligand; 1 µM): 92%
N[C@H]1CCN(c2nccc(-c3cnn4ncccc34)n2)C1 — remaining binding (binding; 1 µM): 66%
CNC(=O)[C@@H]1CC[C@@H](n2c(-c3ccc4cnccc4c3)nc3ccc(C(=O)NCc4cccc(C(N)=O)c4)cc32)C1 — remaining binding (binding, competition with immobilised ligand; 1 µM): 66%
C[C@@H]1CCN(c2nccc(-c3cnn4ncccc34)n2)C1 — remaining binding (binding; 1 µM): 97%
O=C(O)[C@H]1[C@H](Cn2nnc3ccccc3c2=O)CC[C@@H]1C(=O)c1ccc(OCCC2CCOCC2)cc1 — remaining binding (cell-free assay, competition with immobilised ligand; 1 µM): 100%
Cc1cnn2ncc(-c3ccnc(N(C)C)n3)c2c1 — remaining binding (binding; 1 µM): 100%
c1cncc(-c2cccc(Nc3nccc(NC4CCCCC4)n3)c2)c1 — remaining binding (binding, competition with immobilised ligand; 10 µM): 94%
COc1cnc(Nc2cccc(S(N)(=O)=O)c2)nc1N1CCN(c2ccccc2)CC1 — remaining binding (binding, competition with immobilised ligand; 1 µM): 93%
O=C(c1ccc(Nc2nccc(-c3cc4ccccc4s3)n2)cc1)N1CCC(N2CCCC2)CC1 — remaining binding (binding, competition with immobilised ligand; 1 µM): 100%
CNC(=O)Nc1ccc2c(c1)CC[C@@]21OC(=O)N(CC(=O)N(Cc2ccc(F)cc2)[C@@H](C)C(F)(F)F)C1=O — remaining binding (cell-free assay, competition with immobilised ligand; 1 µM): 92%
COc1ccnn2ncc(-c3ccnc(N(C)C)n3)c12 — remaining binding (binding; 1 µM): 95%
O=C(c1ccc(Nc2ncc(Cl)c(-c3ccc(Cl)s3)n2)cc1)N1CCC(N2CCCC2)CC1 — remaining binding (binding, competition with immobilised ligand; 1 µM): 86%
O=C(Nc1c[nH]nc1C(=O)NC1CCNCC1)c1cc(F)cc(F)c1 — remaining binding (binding, competition with immobilised ligand; 1 µM): 100%
COc1ncc2cc3ccccc3nc2c1C#N — remaining binding (cell-free assay, competition with immobilised ligand; 5 µM): 91%
CN(C)c1ncnc(-c2ccc3nc(Nc4cc(CN5CCN(C(=O)CC(F)(F)F)CC5)ccn4)[nH]c3c2)c1Cl — remaining binding (cell-free assay, competition with immobilised ligand; 1 µM): 100%
F[C@@H]1CCN(c2nccc(-c3cnn4ncccc34)n2)C1 — remaining binding (binding; 1 µM): 77%
COc1cc(-c2cn(C3CCc4ccccc4N(CC(F)(F)F)C3=O)nn2)ccc1-n1ccc(C)n1 (centres unmarked) — remaining binding (cell-free assay, competition with immobilised ligand; 1 µM): 100%
CN(C)c1nccc(-c2cnn3ncccc23)n1 — remaining binding (binding; 1 µM): 100%
Cc1cnc(Nc2ccc(C(=O)N3CCC(N4CCCC4)CC3)cc2)nc1-c1cc2ccccc2s1 — remaining binding (binding, competition with immobilised ligand; 1 µM): 85%
CN(C)CC#Cc1ccc(OCCCc2sc(N3CCc4cccc(C(=O)Nc5nc6ccccc6s5)c4C3)nc2C(=O)O)c(F)c1 — remaining binding (cell-free assay, competition with immobilised ligand; 1 µM): 100%
